Compound activity deposited in PubChem by several laboratories.
This is a sample that favours compounds with a hit; in the whole collection about 2.3% have one here.
Pemphigus Ab inh: blocks pemphigus antibody binding to human desmoglein-3. P32926. DSG3-coupled beads, scFv-anti-DSG3-GFP binding, flow cytometry; active compounds read low. binding (percent of control), % at 10 µM. actives 0.48% (n = 310,000);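 active = binding more than 3 SD below its plate's average and above zero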;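 also: hits lower antibody fragment binding to DSG3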
Mcl1-Bid inh: Mcl-1/Bid interaction inhibition | actives 0.97% (n = 220,000) | TR-FRET Mcl-1/Bid-Dy647 peptide binding, 1536-well | inhibition, % at 21.7 µM | Q07820;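 active = compounds that cut the binding signal by more than half at the single screening dose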;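 also: His-tagged Mcl-1 with europium anti-His antibody binding Bid BH3 peptide; 0% = Mcl-1 plus peptide wells and 100% = peptide-only wells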
Target sequence (Q07820 whole entry, looked up): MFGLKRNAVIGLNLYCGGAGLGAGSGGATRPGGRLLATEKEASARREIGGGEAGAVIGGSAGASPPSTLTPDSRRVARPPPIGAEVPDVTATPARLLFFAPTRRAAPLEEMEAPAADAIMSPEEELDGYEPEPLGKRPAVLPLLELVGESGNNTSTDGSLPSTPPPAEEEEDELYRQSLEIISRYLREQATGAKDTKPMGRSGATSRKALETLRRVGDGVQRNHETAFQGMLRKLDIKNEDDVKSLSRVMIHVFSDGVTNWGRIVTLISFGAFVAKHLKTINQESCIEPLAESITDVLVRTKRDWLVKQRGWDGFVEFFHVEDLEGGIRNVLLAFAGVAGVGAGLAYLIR
Mcl1-Noxa inh: disrupts binding of human Mcl-1 to Noxa peptide; TR-FRET Mcl-1/Noxa peptide binding, 2 h; actives 1.5% (n = 220,000); inhibition, % at 21.7 µM; Q07820;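 active = compounds that cut the protein-peptide binding signal by more than 50% relative to plate controls in a single-dose test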;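 also: His-tagged Mcl-1 with rhodamine Noxa BH3 peptide and terbium anti-His antibody; 0% = Mcl-1 plus Noxa peptide wells and 100% = peptide-only wells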
T cell HTS: T cell immune modulation candidate; response (vesicle binding), % at 7 µM; actives 0.068% (n = 330,000); AID 2052; 2C CD8+ T cell-vesicle binding, flow cytometry; active compounds read low;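 active = response, share of CD8 T cells binding vesicles, and their 90th percentile fluorescence all below set limits, cut at about 80% in these data, passing the limit was not always enough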;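 also: values below 100% mean blocked vesicle binding to the CD8+ T cells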
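Benchmarks: naked versus QL9-loaded vesicles / Assay system: purified 2C TCR transgenic mouse naive CD8+ T cells / Technique: high-throughput flow cytometry with anti-B7-1 and anti-CD8 staining / Timing: Cell–vesicle co-incubation 1.5 h at 37 °C, staining 20 min on ice / Read-out: percent CD8+ FL2 mean versus row control / Probe or stimulus: QL9-loaded Drosophila micro-vesicles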
MCL1 BIM primary: inhibitors of human MCL1 binding to BIM-BH3 peptide | inhibition, % at 10.9 µM | Q07820 | GST-MCL1 / FITC-Bim-BH3 fluorescence polarization | actives 0.68% (n = 320,000);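 active = inhibition above the mean inhibition of all tested compounds plus 3 SD, set per campaign, cut at about 40% in these data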;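 also: 0% = DMSO wells and 100% = unlabeled Bim-BH3 peptide control; higher means more loss of mP so more displacement of Bim peptide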
Mcl-1 Bim block: inhibitors of Bim-Mcl-1 interaction, human; AID 1009; inhibition, % at 10 µM; Bead-based flow cytometry, Bim peptide-Mcl-1 binding; actives 0.1% (n = 190,000); Q07820; in the data active = inhibition above about 40%;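 also: 0% = no compound tracer wells and 100% = peptide blocker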
* marks the source's active call; other numbers are inactive results; i = inactive; x = no result given; ! = not confirmed by another sample.

SMILES	Pemphigus Ab inh	Mcl1-Bid inh	Mcl1-Noxa inh	T cell HTS	MCL1 BIM primary	Mcl-1 Bim block
CCCCCC(=O)N1CC2(CC(c3cccc(NC(=O)[C@@H]4CCC(=O)N4)c3)=NO2)C[C@@H]1C(N)=O (some centres undefined)	108	-42	-5	226	2	x
CC(C)Nc1nnc(SCC(=O)Nc2ccc3c(c2)C(=O)c2ccccc2C3=O)s1	99	-17	78*	432	14	3
Nc1nc(N2CCN(Cc3ccccc3)CC2)n[nH]1	79*	-55	-1	243	-2	-1
COc1ccccc1-c1nc(C(=O)NCC2CCCO2)cc2c1[nH]c1ccccc12 (centres undefined)	77*	x	x	146	5	x
Nc1[nH]c(=O)nc(Nc2ccccc2)c1N=O	111	x	x	168	-4	x
O=C(/C=C/c1ccco1)NC(=S)NNC(=O)c1ccco1	60*	-47	-31	158	13	0
Cc1ccc(NC(=O)Cn2c(=O)ccn(Cc3ccccc3)c2=O)cc1S(=O)(=O)N1CCOCC1	101	x	x	x	x	x
CC(=NNC(=O)c1ccncc1)c1ccc2ccccc2c1O	89	x	x	x	x	x
C/C=C/c1ccc(OCCCn2cncn2)c(OC)c1	99	27	15	160	-1	-2
CC(C)Oc1ccc(OCCCN2CCCCCC2)cc1	100	54*	-5	274	8	-3
Cc1c(C(=O)N/N=C/c2ccc(-c3ccccc3[N+](=O)[O-])o2)sc(N)c1C#N	94	80*	99*	494	3	-3
Cc1cc(O)cc2c1C(=O)/C(=C/c1ccco1)O2	98	x	x	58	48*	x
CC(C)CCC(C(=O)NC(C)c1ccccc1)C(=O)NC(C)c1ccccc1 (centres undefined)	93	x	x	88	-4	x
Cc1ccccc1CNC(=O)Nc1cccs1	99	-24	52*	358	17	0
O=Cc1ccc2oc3nc4n(c(=O)c3c(=O)c2c1)CCCS4	90	38	73*	253	22	12
O=C(c1ccco1)N1CCN(C(c2ccc(F)cc2)c2nnnn2Cc2cccs2)CC1 (centres undefined)	102	62*	25	144	3	-3
CC(C)NS(=O)(=O)c1ccc(OCC(=O)Nc2ccc(F)cc2)cc1	104	-11	13	592	4	58*
O=S1(=O)N[C@@H](Cc2ccccc2)COc2ccc(Cl)cc21	100	x	x	x	x	x
COc1ccc(NC2c3ncccc3C(=O)N2Cc2ccccc2)c(OC)c1 (centres undefined)	97	64*	43	377	31	6
Clc1ccc(C2Nc3cccc4cccc(c34)N2)cc1Cl	86	x	x	453	31	x
CC(OC(=O)C1CC1)C(=O)Nc1cc(Cl)cc(Cl)c1 (centres undefined)	94	x	x	232	x	x
O=C(NC1=NN(c2ccccc2)CC1)Nc1ccccc1F	102	11	14	340	1	x
O=Cc1ccccc1-n1cccn1	124	2	11	224	1	4
COC1=C/C(=C/c2c(N)n3c(nc2=O)sc2cc(S(C)(=O)=O)ccc23)C=CC1=O	89	-9	54*	146	-36	x
CCN(CC)S(=O)(=O)c1cccc(NC(=O)c2cccc(S(=O)(=O)N3CCCC3)c2)c1	107	x	x	282	1	x
SMILES	Pemphigus Ab inh	Mcl1-Bid inh	Mcl1-Noxa inh	T cell HTS	MCL1 BIM primary	Mcl-1 Bim block
COc1ccc2[nH]c(=O)c(CN(Cc3nnnn3Cc3ccco3)C3CCCCC3)cc2c1	103	-9	20	122	7	-3
Oc1[nH]c2ccccc2c1/C=N/N1CCCCC1	107	93*	-6	148	0	0
O=C1/C(=C\c2ccc(O)c(O)c2)C(c2ccccc2)=NN1c1ccccc1	93	-34	71*	x	x	1
CC(NC(=O)COc1ccccc1Cl)c1ccccc1 (centres undefined)	104	x	x	106	-6	x
COc1ccc(NC(=O)c2cc3c(COC(C)=O)cnc(C)c3oc2=Nc2cccc(C(=O)O)c2)c(OC)c1	66*	x	x	209	26	x
O=C(c1ccco1)N1CCN(C(c2ccc(Cl)cc2)c2nnnn2CC2CCCO2)CC1 (centres undefined)	103	55*	15	141	7	-6
COc1cc(/C=C2\SC(=Nc3ccc(O)cc3)NC2=O)cc(OC)c1O	89	-31	62*	284	21	0
NS(=O)(=O)c1ccc(CNC(=O)c2cc(-c3cccnc3)nc3ccc(Cl)cc23)cc1	102	x	x	269	0	x
CC(=O)Nc1sc(C)c(C)c1C(=O)OCCOc1ccccc1	97	x	x	206	-2	x
CC(=O)Nc1cccc(NC(=S)Nc2cccc(Cl)c2Cl)c1	91	-46	18	312	4	0
Cc1ccc(OCC(O)CN2CCN(c3ccccn3)CC2)c(C)c1 (centres undefined)	106	27	51*	422	3	0
COc1ccc(C(=O)NCc2nnc(SCC(=O)N3CCCCCC3)o2)cc1OC	104	x	x	321	-12	x
Cc1c(O)nc(SCC(=O)Nc2ccc3c4c(cccc24)CC3)n(-c2ccccc2)c1=O	114	-52	35	195	12	2
Cc1onc(-c2ccccc2)c1-c1nnc(CN2CCN(S(=O)(=O)c3ccccc3F)CC2)o1	99	x	x	628	0	x
O=C(c1ccc(Br)cc1)N(Cc1nc2ccccc2c(=O)[nH]1)C1CCCC1	107	-14	6	360	-4	1
CC(=O)c1cccc(NC(=O)C(C)OC(=O)/C=C/c2cccs2)c1 (centres undefined)	103	x	x	x	x	x
CC(C)NC(=O)c1ccccc1N(Cc1ccccc1)S(C)(=O)=O	x	-22	-12	115	5	-4
Cc1ccc(-c2cc(C(=O)Nc3c(C)n(C)n(-c4ccccc4)c3=O)[nH]n2)c(O)c1	-21*	-13	11	494	-6	-3
CCCCN(CC)CCNC(=O)c1cc2cc3ccc(Cl)cc3nc2o1	102	x	x	201	6	x
O=C1Nc2ccccc2SC1c1ccccc1 (centres undefined)	103	x	x	202	x	x
O=C(O)c1ccccc1NC(=S)NC(=O)c1sc2ccccc2c1Cl	103	0	58*	240	14	-9
CCn1nc(C)c(NC(=O)/C=C/c2ccc(OC)c(COc3ccc(Cl)cc3Br)c2)c1C	80	64*	-3	92	5	-1
COc1cc2c(cc1OC)C(Nn1cnnc1)=NC1(CCCC1)C2	97	91*	8	572	-4	x
NC(N)=NS(=O)(=O)c1ccc(NC(=S)NC(=O)c2sc3ccccc3c2Cl)cc1	104	82*	-148	284	6	-1
CC(C)c1ccc(NC(=O)CN2C(=O)NC3(CCCCCCC3)C2=O)cc1	114	x	x	752	x	x
